# This is a sample that favours compounds with a hit; in the whole collection about 3.3% have one here.
# HEK293 NFkB inh: inhibitors of PMA/ionomycin-induced NF-kB reporter, primary screen, antigen receptor NF-kB inhibitor project, cell-based, HEK-293 luciferase reporter, luminescence; hit rate 0.21% among 62,000; HEK-293 NF-kB luciferase reporter; inhibition, % at 3 µM;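 active = inhibition above the mean of all tested compounds plus 3 SD, cut at about 40% in these data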;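 also: 0% = stimulated DMSO wells and 100% = 10 µM reference inhibitor 5653914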
#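 Reagent: PMA plus ionomycin mix as NF-kB-activating stimulus. Assay system: NF-kB luciferase reporter HEK-293 cells. Technique: luminescence from luciferase substrate reagent. Incubation: 1 h compound pre-incubation, 16 h PMA/ionomycin at 37 °C. Benchmarks: DMSO only as uninhibited control, 10 µM reference inhibitor as full inhibition. Repeats: tested once.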
# 5-HT1A blocker: human 5-HT1a receptor antagonists, primary screen, cell-based, CHO, Ga15 NFAT-bla reporter | hit rate 0.68% among 62,000 | CHO 5-HT1a Ga15 NFAT-bla reporter, antagonist mode | inhibition, % at 10 µM | 5-hydroxytryptamine receptor 1A (Homo sapiens), P08908;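 active = inhibition above the mean of all tested compounds plus 3 SD, cut at about 43% in these data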;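 also: receptor stimulated by 5-CT agonist at 100 nM near EC80; beta-lactamase reporter measured by ratiometric fluorescence of a cleavable substrate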
# Target sequence (P08908 whole entry, looked up): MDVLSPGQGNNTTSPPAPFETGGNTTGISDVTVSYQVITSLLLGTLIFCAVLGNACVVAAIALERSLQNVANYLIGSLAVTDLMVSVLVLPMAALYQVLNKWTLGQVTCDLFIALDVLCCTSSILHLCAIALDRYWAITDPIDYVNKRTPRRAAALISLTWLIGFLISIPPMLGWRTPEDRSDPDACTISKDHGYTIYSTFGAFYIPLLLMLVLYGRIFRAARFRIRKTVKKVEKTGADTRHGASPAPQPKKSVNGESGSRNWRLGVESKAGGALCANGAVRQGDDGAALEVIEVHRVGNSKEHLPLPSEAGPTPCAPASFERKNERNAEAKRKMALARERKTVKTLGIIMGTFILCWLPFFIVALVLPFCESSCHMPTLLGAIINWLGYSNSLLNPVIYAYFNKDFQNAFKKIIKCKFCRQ
# 5HT1a ag: human 5-HT1a receptor agonists, primary screen, cell-based, CHO, Ga15 NFAT-bla reporter; CHO 5-HT1a Ga15 NFAT-bla reporter, FRET ratio; 0% basal, 100% maximal reference agonist; 5-hydroxytryptamine receptor 1A (Homo sapiens), P08908; AID 567, 2006; hit rate 0.56% among 65,000; activation, % at 10 µM;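 active = activation above the screen-wide mean activation plus 3 SD, cut at about 19% in these data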;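 also: 0% = DMSO wells and 100% = 5-CT at EC100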
# HTR1E agonist: 5-HT1E receptor agonists, primary screen, cell-based, HTS. CHO 5-HT1E Ga15 NFAT-bla reporter, FRET; 0% DMSO wells, 100% control agonist wells. activation, % at 6 µM. hit rate 0.69% among 65,000. AID 574, 2007;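 active = activation above a set limit, the screen-wide mean activation plus 3 SD, cut at about 8.5% in these data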;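 also: 100% = positive control agonist at 1 µM giving full maximal response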
# Jurkat tox 60K: cytotoxicity toward Jurkat T cells, primary screen, cytotoxicity control, cell-based, Jurkat E6.1, 60K MLSMR library | Jurkat E6.1 viability, ATP luminescence, 48 h | inhibition, % at 4 µM | hit rate 1.2% among 56,000 | AID 463, 2006;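 active = inhibition above the mean inhibition of all tested compounds plus 3 SD, cut at about 28% in these data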
# 5HT1E antag: 5-HT1E receptor antagonists, primary screen, cell-based, HTS; hit rate 0.99% among 65,000; AID 571, 2007; inhibition, % at 6 µM; CHO 5-HT1E Ga15 NFAT-bla reporter, FRET, antagonist;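 active = inhibition above a set limit, the mean inhibition across every tested compound plus 3 SD, cut at about 29% in these data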;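 also: signal is the 460 over 535 nm emission ratio of beta-lactamase substrate; 0% = agonist plus DMSO wells and 100% = wells without agonist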
# Active calls of the source: *; . = no result shown.
SMILES,HEK293 NFkB inh,5-HT1A blocker,5HT1a ag,HTR1E agonist,Jurkat tox 60K,5HT1E antag
Cc1ccc(C2C(C(=O)c3sc(-c4ccccc4)nc3C)=C(O)C(=O)N2CCN(C)C)o1 (stereo not drawn),2.1,-9.9,-2.5,-0.6,-1.4,-0.7
CCOC(=O)c1cnc2c(OC)cccc2c1N1CCN(c2ccccc2OC)CC1,-5.9,37.8,2.4,9.1*,2.1,2.0
O=C(CCn1c(=O)sc2ccccc21)NCc1cccs1,10.2,10.0,74.0*,-2.0,.,12.8
Clc1ccc(-c2nnc3sc(-c4ccc(Br)o4)nn23)c(Cl)c1,8.4,-17.1,-0.7,1.0,-5.4,0.6
Cc1cccc(-c2nnc3n2N=C(c2ccccc2Br)CS3)c1,-3.5,15.8,-5.4,1.6,11.6,30.9*
Cc1csc(=O)n1CCC(=O)O,20.0,-17.8,-2.4,-0.1,-2.5,-3.5
CCOC(=O)COc1ccc(C(=O)NC2CCCCC2)cc1,9.6,-3.1,0.9,-0.4,1.8,3.5
COc1ccc(S(=O)(=O)N2CCC(n3cnc4cc(C(F)(F)F)ccc43)CC2)cc1,11.6,-13.1,3.3,21.7*,5.3,3.8
Cc1cc(-n2c(C)cc(C(=O)CSc3nnc4sc5ccccc5n34)c2C)no1,19.8,-2.9,1.3,0.4,3.6,6.0
CCCCCN=Cc1c(C)[nH]n(-c2nc3ccccc3s2)c1=O,-23.0,-12.2,0.2,1.1,55.9*,13.1
CCOC(=O)c1cc2sccc2n1CC(=O)N1CCc2ccccc21,14.3,24.8,-0.6,0.8,.,43.9*
CCOc1ccccc1N1CCN(Cc2cccc(OC)c2OC)CC1,19.1,58.5*,-4.0,0.9,5.7,12.7
Cc1csc(/C(=N\O)c2csc(C)n2)n1,9.6,-0.6,-2.0,-0.3,-1.9,-1.4
CCOC(=O)c1[nH]c(C)c(C(=O)N2CCc3ccccc32)c1C,20.8,51.2*,-3.1,-1.0,97.2*,76.7*
COC(=O)C1=C(C)N=c2s/c(=C3\C(=O)Nc4ccccc43)c(=O)n2C1c1ccccc1 (stereo not drawn),0.5,4.0,0.3,1.1,-9.0,-10.4
COc1cc2c(C(=O)N3CCN(Cc4ccc5c(c4)OCO5)CC3)cn(C)c(=O)c2cc1OC,12.1,1.3,-0.2,-1.2,.,10.5
COc1ccc(OC)c(CN2CCN(c3ccccc3OC)CC2)c1,-3.0,52.7*,-2.1,5.3,9.9,7.3
COc1ccc(-c2nnc(SCC(=O)N(Cc3ccccc3)C(C)(C)C)o2)cc1OC,23.0,-7.2,-2.0,0.0,2.4,-1.0
COc1ccc(CN2CCN(C(=O)c3cccs3)CC2)c(OC)c1OC,6.3,-2.9,1.5,6.0,-0.2,8.1
COc1ccccc1N1CCN(Cc2ccc(OC)c(OC)c2OC)CC1,20.2,61.7*,3.8,31.0*,6.8,-0.9
Cc1cc(C)n(-c2nc(NCCO)c3c4c(sc3n2)CCCC4)n1,10.4,-19.3,44.8*,0.3,9.0,-12.4
CCc1nc(SCC(=O)N2CCC(C)CC2)c2c(=O)n(C)c(=O)n(C)c2n1,8.8,-25.2,-4.7,0.4,3.5,-0.8
C=CCNc1nc2c(c(=O)n(C)c(=O)n2C)n1CCCCCC,19.4,8.1,5.0,-0.2,82.4*,9.1
COc1ccccc1CC(=O)N1CCN(c2cccc(C(F)(F)F)c2)CC1,12.4,2.5,2.2,0.4,14.6,3.8
Cn1cccc1C(C(=O)NC1CCCCC1)N(C(=O)Cc1cccs1)c1ccc2c(c1)OCCO2 (stereo not drawn),-1.0,9.3,-0.2,-1.7,1.3,2.4
SMILES,HEK293 NFkB inh,5-HT1A blocker,5HT1a ag,HTR1E agonist,Jurkat tox 60K,5HT1E antag
Cc1cc(-c2cc(-c3ccc(Cl)cc3)nc(N)c2C#N)co1,.,.,40.5*,7.4,.,-27.0
CC1CCN(C(=O)CSc2nnc(CSc3ncccn3)n2C)CC1,11.7,5.6,-1.3,-0.2,-1.0,-0.5
CCOC(=O)c1cccc(N2C(N)=NC(N)=NC2(C)C)c1,13.5,-111.4,-2.9,-0.2,0.6,5.4
Cc1[nH]c2ccccc2c1C(O)CN1CCN(c2cccc(C(F)(F)F)c2)CC1 (stereo not drawn),-2.4,36.9,45.8*,14.2*,13.0,10.9
Cc1cc(C)n2nc(SCC(=O)c3cc(C)n(-c4cc(C)on4)c3C)nc2n1,17.2,3.3,5.2,0.2,33.2*,18.4
CC1(C)Cc2c(c(N3CCOCC3)nc3snc(N)c23)CO1,.,.,359.4*,1.3,.,10.6
CN(C)c1ccc(-c2nn3c(-c4ccc(Cl)cc4Cl)nnc3s2)cc1,6.4,17.1,-0.2,-0.9,6.7,37.4*
COc1ccc(/C(O)=C2/C(=O)C(=O)N(CCCN(C)C)C2c2ccco2)cc1Cl (stereo not drawn),.,.,-1.8,-0.6,.,-0.3
O=C(O)c1cccc(COc2ccccc2Cl)c1,92.4*,-14.8,-0.3,-0.5,.,-4.2
CCOC(=O)N1CCC(NC(=O)c2cc3ccccn3n2)CC1,14.1,-12.2,-4.0,1.0,5.4,2.3
COc1ccccc1C(=O)N1CCN(c2cccc(Cl)c2)CC1,40.4*,28.2,0.1,-1.0,.,16.5
O=C(Cn1nc(C(F)(F)F)c2c1CCCC2)NCc1ccco1,6.2,6.2,-3.9,-1.0,-1.4,-3.0
O=C(CCn1c(=O)sc2ccccc21)NCc1ccccc1,11.5,-12.8,-0.2,0.7,-4.7,-0.2
CS(=O)(=O)N(CC(=O)N1CCN(c2cccc(Cl)c2)CC1)c1cccc(F)c1,11.5,-7.3,-6.4,0.0,5.2,-1.2
Cc1c(C)[n+](=O)c2c(n1[O-])CCCCC2,22.1,-6.3,0.6,22.9*,-0.7,-7.7
CN(C)CCCN(CCCNC(=O)/C=N/O)Cc1ccccc1,.,.,-2.6,26.3*,.,4.7
CC1CCCN(C(=O)C2CCN(CC3CC=CCC3)CC2)C1 (stereo not drawn),4.7,4.3,-1.9,0.0,4.8,5.4
CCOC(=O)c1[nH]c(C)c(C(=O)Nc2cccc(Cl)c2C)c1C,-5.7,5.4,-0.7,0.3,64.4*,15.2
COCCN(CC(=O)NCc1ccc(OC)cc1)C(=O)CCC(=O)Nc1nccs1,8.5,3.3,-2.0,1.4,-9.8,-4.7
CCOc1cccc(NC(=O)C2CC(=O)NC(=Nc3ccccc3)S2)c1 (stereo not drawn),.,.,-2.3,-1.1,.,19.4

# Screening data: PubChem, The Scripps Research Institute Molecular Screening Center
